Measured values reported in publication PMC4145829 (Drug Design, Development and Therapy, 2014).
pIC50: −log10 of the molar value. Entries after “also recorded” stand apart in the source; their conditions may differ.

Columns and labels:
[1] = system: subintestinal vessels (SIVs) of zebrafish embryos; assay: Zebrafish subintestinal vessel angiogenesis assay; format: in vivo; settings: for effect on SIV angiogenesis (in words): zebrafish embryos
[2] = system: chick chorioallantoic membrane; settings: cited from earlier work
patients = settings: cited from earlier work; for Associated clinical toxicities: Table 1
zebrafish embryos = assay: Zebrafish toxicity assay; format: in vivo; settings: for gross morphological changes (in words): zebrafish larvae, exposure to 96 hours
In short: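 Wild-type embryos at 24 hpf, bath-exposed in distilled water (pH 6.8–8) at 28°C with solutions renewed every 24 h. Naïve and 0.1% DMSO vehicle controls were included. Five concentrations, spacing factor 2, within solubility limits; 12 embryos per concentration per replicate; three independent experiments. Toxicity scored at 48 and 96 hpf; NOEC/LOEC derived experimentally; LC50 from pooled mortality via sigmoidal fit.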

[3] = system: mouse dorsal air sac model; settings: cited from earlier work
[4] = system: human primary endothelial cells; settings: cited from earlier work
VEGFR = settings: read-out: VEGFR inhibition IC50; biochemical assays; cited from earlier work
[5] = Compound precipitation in the test medium; format: physicochemical; settings: test medium of the zebrafish assays (distilled water, 0.1% DMSO)
[6] = concentration not given, 96 hpf
[7] = patients enrolled in clinical trial

CNC(=O)c1cc(Oc2ccc(NC(=O)Nc3ccc(Cl)c(C(F)(F)F)c3)cc2)ccn1 [Sorafenib]
concentration giving complete regression of SIVs ([1]; 96 hpf): < 1 µM | effect on SIV angiogenesis (in words) ([1]; 96 hpf): complete inhibition of SIV angiogenesis | concentration with significant angiogenesis inhibition in the in vivo CAM assay [2]: 1 to 3 µM | Associated clinical toxicities (patients): Cardiotoxicity | gross morphological changes (in words) (zebrafish embryos): nonprogressive pericardial edema in all the embryos subjected to treatment (ie, 36/36)

CO[C@@H]1[C@H](OC(=O)NC(=O)CCl)CC[C@]2(CO2)[C@H]1[C@@]1(C)O[C@@H]1CC=C(C)C [TNP-470]
regression / decrease in SIV length [1, 6]: 20%–30% | effect on SIV angiogenesis (in words) ([1]; 96 hpf): formation of aberrant SIV extensions | concentration inhibiting angiogenesis in the CAM assay [2]: 100 to 125 µM | fold higher concentration than VEGFR inhibitors in the CAM assay [2]: 100 fold | toxicity limiting effectiveness [3]: severe weight loss | gross morphological changes (in words) (zebrafish embryos): abnormal notochord morphology

Cc1ccc(C(=O)Nc2ccc(S(=O)(=O)O)c3cc(S(=O)(=O)O)cc(S(=O)(=O)O)c23)cc1NC(=O)c1cccc(NC(=O)Nc2cccc(C(=O)Nc3cc(C(=O)Nc4ccc(S(=O)(=O)O)c5cc(S(=O)(=O)O)cc(S(=O)(=O)O)c45)ccc3C)c2)c1 [Suramin]
inhibition of vessels within the angiogenic basket [1, 6]: 45% | regression / decrease in SIV length [1, 6]: 30% | effective anti-angiogenic concentration range (in words) [4]: effective at micromolar concentrations | concentration inhibiting angiogenesis in the CAM assay [2]: 7 µM | fold higher concentration than VEGFR inhibitors in the CAM assay [2]: 7 fold | Associated clinical toxicities (patients): Multiple systemic toxicities | toxicities in clinical trials (patients): neutropenia, neurological dysfunction, and development of renal insufficiency | LC50 fold higher than the other multikinase inhibitors (zebrafish embryos; 96 hpf): about 200 fold | gross morphological changes (in words) (zebrafish embryos): multiple sub-lethal toxicities like yolk-sac edema, nonprogressive pericardial edema, bent notochord, and jaw deformity; also recorded: multiple pathological changes like jaw deformity, pericardial edema, notochord deformity, and patchy necrosis

COc1cc2c(Nc3ccc(Br)cc3F)ncnc2cc1OCC1CCN(C)CC1 [Vandetanib]
effect on SIV angiogenesis (in words) ([1]; 96 hpf): incomplete SIV regression | pIC50 (VEGFR): […] | Associated clinical toxicities (patients): Cardiotoxicity

Cc1ccc(Nc2nccc(N(C)c3ccc4c(C)n(C)nc4c3)n2)cc1S(N)(=O)=O [Pazopanib]
Associated clinical toxicities (patients): Cardiotoxicity

C#Cc1cccc(Nc2ncnc3cc(OCCOC)c(OCCOC)cc23)c1 [Erlotinib]
decrease in the number of SIVs within the basket ([1]; 1 μM, 96 hpf): no effect | regression in SIV length ([1]; 1 μM, 96 hpf): 10% | effect on SIV angiogenesis (in words) ([1]; 96 hpf): Angiogenesis inhibition was not demonstrated | Associated clinical toxicities (patients): Multiple systemic toxicities | concentration beyond which the compound precipitated [5]: > 1 µM

CCN(CC)CCNC(=O)c1c(C)[nH]c(/C=C2\C(=O)Nc3ccc(F)cc32)c1C [Sunitinib]
Associated clinical toxicities (patients): Cardiotoxicity | patients with congestive cardiac failure (patients; [7]): 11% | patients with decrease in left ventricular ejection fraction (patients; [7]): 28%

Cc1cc(C)c(/C=C2\C(=O)Nc3ccccc32)[nH]1 [SU5416]
decrease in the number of SIVs within the basket ([1]; 1 μM, 96 hpf): 85% | regression in SIV length ([1]; 1 μM, 96 hpf): 38% | effect on SIV angiogenesis (in words) ([1]; 96 hpf): incomplete SIV regression | Associated clinical toxicities (patients): Multiple systemic toxicities | gross morphological changes (in words) (zebrafish embryos): multiple gross morphological abnormalities like yolk-sac edema, shortened body axis, bent notochord, jaw deformity, blood pooling, and un-inflated swim bladder

COc1ccc(/C=C\c2cc(OC)c(OC)c(OC)c2)cc1O [Combretastatin]
effect on SIV angiogenesis (in words) ([1]; 96 hpf): lack of anti-angiogenic activity | effect on SIV angiogenesis (in words) ([1]; 96 hpf, listed as combretastatin): Angiogenesis inhibition was not demonstrated | Associated clinical toxicities (patients): Multiple systemic toxicities | gross morphological changes (in words) (zebrafish embryos): coagulation of zebrafish embryos

O=C1CCC(N2C(=O)c3ccccc3C2=O)C(=O)N1 (stereo not shown) [Thalidomide]
regression / decrease in SIV length [1, 6]: 20%–30% | effective anti-angiogenic concentration range (in words) [4]: effective at micromolar concentrations | anti-angiogenic effect in the CAM assay (in words) [2]: does not exhibit anti-angiogenic effects | Associated clinical toxicities (patients): Teratogenic | absence of fin development (zebrafish embryos; Figure S3): 100% | concentration with reduction of otolith size and altered fin development (zebrafish embryos; zebrafish embryos): > 300 µM | gross morphological changes (in words) (zebrafish embryos): did not result in gross morphological changes with respect to notochord development and development of cardiac edema

Bevacizumab
effect on SIV angiogenesis (in words) ([1]; 96 hpf): extremely variable results; also recorded: Angiogenesis inhibition was not demonstrated | gross morphological changes (in words) (zebrafish embryos): did not elicit dose-dependent toxicity or a consistent pathological phenotype

COc1cc2nccc(Oc3ccc(NC(=O)C4(C(=O)Nc5ccc(F)cc5)CC4)cc3)c2cc1OC [Cabozantinib]
Associated clinical toxicities (patients): Multiple systemic toxicities

CNC(=O)c1cc(Oc2ccc(NC(=O)Nc3ccc(Cl)c(C(F)(F)F)c3)c(F)c2)ccn1 [Regorafenib]
concentration giving complete regression of SIVs ([1]; 96 hpf): < 1 µM | effect on SIV angiogenesis (in words) ([1]; 96 hpf): complete inhibition of SIV angiogenesis | pIC50 (VEGFR): 7.34 to 7.89 | concentration with significant angiogenesis inhibition in the in vivo CAM assay [2]: 1 to 3 µM | gross morphological changes (in words) (zebrafish embryos): nonprogressive pericardial edema in all the embryos subjected to treatment (ie, 36/36)

Clc1ccc(Nc2nnc(Cc3ccncc3)c3ccccc23)cc1 [Vatalanib]
Associated clinical toxicities (patients): Multiple systemic toxicities | gross morphological changes (in words) (zebrafish embryos): multiple gross morphological abnormalities like yolk-sac edema, shortened body axis, bent notochord, jaw deformity, blood pooling, and un-inflated swim bladder

CN1CC[C@H](c2c(O)cc(O)c3c(=O)cc(-c4ccccc4Cl)oc23)[C@H](O)C1 [Flavopiridol]
decrease in the number of SIVs ([1]; 2 μM, 96 hpf): 72% | regression in SIV length ([1]; 2 μM, 96 hpf): 38% | effect on SIV length and basket (in words) ([1]; 2 μM, lectin staining at 72 hpf, Figure 2C): Partial regression of SIVs | effective anti-angiogenic concentration range (in words) [4]: effective at micromolar concentrations | Associated clinical toxicities (patients): Multiple systemic toxicities | toxicities in clinical trials (patients): tumor lysis syndrome and febrile neutropenia | gross morphological changes (in words) (zebrafish embryos): multiple sub-lethal toxicities like yolk-sac edema, nonprogressive pericardial edema, bent notochord, and jaw deformity; also recorded: Widespread tissue necrosis; also recorded: multiple pathological changes like jaw deformity, pericardial edema, notochord deformity, and patchy necrosis

COc1cc2nccc(Oc3ccc(NC(=O)Nc4cc(C)on4)c(Cl)c3)c2cc1OC [Tivozanib]
concentration giving complete regression in SIVs ([1]; 96 hpf): 5 nM | improvement of progression-free survival (patients; patients with renal cell carcinoma): ~12 months
